Experimental data from different studies.
Compare with care: the assays were run in different laboratories.
Target: Glycogen synthase kinase-3 beta (GSK3B, Homo sapiens, UniProt P49841)

| SMILES | read-out | action | technique | concentration | quantity | result |
| --- | --- | --- | --- | --- | --- | --- |
| CN(C)c1ncnc(-c2ccc3nc(Nc4cc(CN5CCN(C(=O)CC(F)(F)F)CC5)ccn4)[nH]c3c2)c1Cl | cell-free assay | – | competition with immobilised ligand | 1 µM | remaining binding | 100% |
| Cc1ncc([N+](=O)[O-])n1CCO | enzyme activity | inhibitor | ADP detection | 100 µM | inhibition | 32.8% |
| CCCOc1ccc(OC)c(F)c1C(=O)c1ccc(C(=O)N[C@@H]2CNC[C@H]2NC(=O)c2ccc3[nH]ncc3c2)cc1 | enzyme activity | inhibitor | – | 10 µM | remaining activity | 67% |
| Cc1cnc(NC2CCOCC2)nc1-n1cnc(C(=O)NC(CN)c2cc(F)cc(Cl)c2)c1 (stereo not shown) | enzyme activity | inhibitor | radiometric | 1 µM | remaining activity | 7% |
| COc1cc(/C=C/C(=O)CC(=O)/C=C/c2ccc(O)c(OC)c2)ccc1O | enzyme activity | inhibitor | – | 1 µM | activity vs control | 105% |
| CCC(=O)N[C@@H]1CC[C@H](C(=O)N(C)c2ccc(-c3nc4ccccc4o3)cc2)C1 | cell-free assay | – | competition with immobilised ligand | 1 µM | remaining binding | 96% |
| Nc1ncnc2occ(-c3ccc(NC(=O)Nc4cc(C(F)(F)F)ccc4F)cc3)c12 | enzyme activity | inhibitor | – | 20 µM | remaining activity | 57% |
| O=C(O)c1cn(C2CC2)c2cc(N3CCNCC3)c(F)cc2c1=O | enzyme activity | inhibitor | ADP detection | 100 µM | inhibition | 18.7% |
| CN(C)C1CCN(CC#Cc2nn(C3CCCC3)c3nc(NCc4ccccc4)ncc23)C1 (stereo not shown) | enzyme activity | inhibitor | FRET | 10 µM | inhibition | 7% |
| OCc1ccccn1 | enzyme activity | inhibitor | ADP detection | 100 µM | inhibition | 4.4% |
| Cn1sc(=O)n(Cc2ccccc2)c1=O | cell-free assay | – | – | 0.5 µM | remaining signal | 114% |
| CS(=O)(=O)c1cc(C2(NC(=O)c3cncc4c3cnn4-c3ccc(F)cc3)CC2)ccn1 | cell-free assay | – | competition with immobilised ligand | 1 µM | remaining binding | 85% |
| CC(C)c1ccc(NC(=O)c2cccs2)c(-c2nc3ccccc3[nH]c2=O)c1 | enzyme activity | inhibitor | – | 1 µM | activity vs control | 128% |
| CS(=O)(=O)NCC[C@H](NC(=O)c1cncc2c1cnn2-c1ccc(F)cc1)c1ccnc(S(C)(=O)=O)c1 | cell-free assay | – | competition with immobilised ligand | 1 µM | remaining binding | 100% |
| Oc1cccc(-c2nc(N3CCOCC3)c3oc4ncccc4c3n2)c1 | enzyme activity | inhibitor | – | 10 µM | remaining activity | 48% |
| Cc1cc(NS(=O)(=O)c2ccc(N)cc2)nc(C)n1 | enzyme activity | inhibitor | ADP detection | 100 µM | inhibition | 11.7% |
| FC(F)(F)Oc1cccc(-c2cnc3ccc(-c4ccncc4)nn23)c1 | enzyme activity | inhibitor | radiometric | 1 µM | activity vs control | 88% |
| O=C1c2ccccc2-c2n[nH]c3cccc1c23 | enzyme activity | inhibitor | – | 0.5 µM | activity vs control | 86.8% |
| COc1cc(Nc2cnc(C#N)c(O[C@H](C)CN(C)C)n2)ncc1-c1cnn(C)c1 | enzyme activity | inhibitor | radiometric | 1 µM | remaining activity | 90% |

| SMILES | read-out | action | technique | concentration | quantity | result |
| --- | --- | --- | --- | --- | --- | --- |
| COc1ccc(CNC(=O)Nc2ncc([N+](=O)[O-])s2)cc1 | cell-free assay | – | – | 0.5 µM | remaining signal | 40.2% |
| CN1CCOC(c2ccccc2)c2ccccc2C1 (stereo not shown) | enzyme activity | inhibitor | ADP detection | 100 µM | inhibition | 12.9% |
| CC(C)n1cnc2c(Nc3cccc(Cl)c3)nc(NCCO)nc21 | cell-free assay | – | – | 0.5 µM | remaining signal | 96% |
| COc1cc2c(cc1OC)-c1c(oc3c4c(ccc3c1=O)OC(C)(C)C=C4)CO2 | enzyme activity | inhibitor | ADP detection | 100 µM | inhibition | 10.4% |
| CNC(=O)c1cc(Oc2ccc(NC(=O)Nc3ccc(Cl)c(C(F)(F)F)c3)cc2)ccn1 | cell-free assay | – | – | 0.5 µM | remaining signal | 101% |
| CC1CCc2c(N3CCC(O)CC3)c(F)cc3c(=O)c(C(=O)O)cn1c23 (stereo not shown) | enzyme activity | inhibitor | ADP detection | 100 µM | inhibition | 46.1% |
| COc1cc(Cl)c(C(=O)N[C@@H](CN[C@H]2CC[C@@H](N)CC2)Cc2ccc(C#N)cc2)cc1-c1ccc(CN[C@H](C)c2ccc(C)cc2)o1 | enzyme activity | inhibitor | – | 1 µM | remaining activity | 101% |
| Cc1ccc(C(=O)Nc2ccc(CN3CCN(C)CC3)c(C(F)(F)F)c2)cc1C#Cc1cnc2cccnn12 | enzyme activity | inhibitor | – | 23.5 nM | remaining activity | 92% |
| C[C@@H](c1cccc(C#N)c1)n1cc(Cl)cc(C(N)=O)c1=N | cell-free assay | – | competition with immobilised ligand | 1 µM | remaining binding | 88% |
| COc1cc(-c2coc3cc(O)c(OC)c(O)c3c2=O)cc(O)c1OC | enzyme activity | inhibitor | ADP detection | 100 µM | inhibition | 29% |
| N#CCCc1ccc2c(c1)-c1[nH]c3ccc([N+](=O)[O-])cc3c1CC(=O)N2 | cell-free assay | – | – | 0.5 µM | remaining signal | 2.71% |
| Cc1sc(C(=O)NC2COC2)cc1-n1cc(NC(=O)Nc2c(F)cccc2Cl)cn1 | enzyme activity | inhibitor | – | 10 µM | remaining activity | 94.9% |
| C[C@@H]1CN(c2cc(-c3nn(C)c4ccc(OC5(C)CC5)cc34)ncn2)C[C@H](C)O1 | cell-free assay | – | competition with immobilised ligand | 1 µM | remaining binding | 91% |
| O=C1Nc2ccc(Cl)cc2C1=Cc1cc(Cl)c(O)c(Cl)c1 | cell-free assay | – | – | 0.5 µM | remaining signal | 80.8% |
| C[C@@H]1CN(c2cc(-c3n[nH]c4ccc(OC5(C)CC5)cc34)ncn2)C[C@H](C)O1 | cell-free assay | – | competition with immobilised ligand | 0.1 µM | remaining binding | 90% |
| O=c1cc(-c2cccc3c2Sc2ccccc2S3)oc(N2CCOCC2)c1 | enzyme activity | inhibitor | – | 0.5 µM | remaining activity | 98.7% |
| Cc1nc(C2CCN(C(=O)c3ccc(OC(F)(F)F)cc3N)CC2)c2ncc(N3CCN(C)CC3)cc2n1 | cell-free assay | – | competition with immobilised ligand | 1 µM | remaining binding | 100% |
| Cc1ccc(C(=O)NCc2ccsc2)cc1C#Cc1cn(C(C)C)c2ncnc(N)c12 | enzyme activity | inhibitor | – | 1 µM | activity vs control | 102% |
